The array DNA melting data of Ke et al. (doi:10.1101/2024.01.08.574731)

Columns and labels:
[1] = melting temperature; fluorescence melt of hairpins on a sequencing array, two-state fit, raised by 9.35 °C to match UV melts; conditions: sodium 0.088 M
Procedure, shortened: (§1)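 On a sequenced MiSeq flow cell, library hairpins with annealed Cy3 and quencher oligos were imaged for Cy3 fluorescence in 2.5 °C steps up to 60 °C, in 50 mM Na-HEPES pH 8.0, 25 mM NaCl. Normalisation used pre-quench Cy3 and control constructs. Bootstrapped two-state fits gave melting temperature and folding enthalpy, combined by inverse variance across four replicates and with fitted temperatures raised by 9.35 °C to match UV melts.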

[2] = folding enthalpy; higher = less favourable; fluorescence melt of hairpins on a sequencing array, two-state fit; conditions: sodium 0.088 M
Procedure, shortened: as §1

| Sequence | Tm [1] | folding enthalpy [2] |
| --- | --- | --- |
| GTGCTCGAAAGAGAGCAC ((((((....)))..))) | 58.2 °C | -34.2 kcal/mol |
| GTGCTCGAAAGAGCGCAC ((((((....)))..))) | 57.1 °C | -11.6 kcal/mol |
| GTGCTCGAAAGAGGCCAC ((((((....)))..))) | 35.9 °C | -16 kcal/mol |
| GTGCTCGGAAACGAACAC (((.(((....))).))) | 47.6 °C | -35.3 kcal/mol |
| GTGCTCGGAAACGAGTAC ((.((((....)))).)) | 55.4 °C | -43.8 kcal/mol |
| GTGCTCGGAAACGGGTAC ((.(.((....)).).)) | 41.9 °C | -32.8 kcal/mol |
| GTGCTGCCGAAAGGCCAC (((..(((....)))))) | 48.1 °C | -11.5 kcal/mol |
| GTGCTGGGAAACCAGCGC (.(((((....))))).) | 61.6 °C | -29.5 kcal/mol |
| GTGCTGGGAAACCGGTAC ((.(.((....)).).)) | 42.1 °C | -33.1 kcal/mol |
| GTGCTTCGAAAGAATCAC (((.(((....))).))) | 41.6 °C | -35.5 kcal/mol |
| GTGCTTGGAAACAAGCAC (((((((....))))))) | 68.1 °C | -38.7 kcal/mol |
| GTGCTTGGAAACAAGCGC (.(((((....))))).) | 61.3 °C | -32.2 kcal/mol |
| GTGGAACGAAAGTTACAC (((.(((....))).))) | 57 °C | -40.4 kcal/mol |
| GTGGAACGAAAGTTTCAC (((.(((....))).))) | 53.2 °C | -42.7 kcal/mol |
| GTGGACGAAAGTCAGCAC ((((((....)))..))) | 40.3 °C | -16.1 kcal/mol |
| GTGGACGAAAGTCATCAC ((((((....)))..))) | 36.3 °C | -13.1 kcal/mol |
| GTGGACGAAAGTCCTCAC ((((((....)))..))) | 38 °C | -9.72 kcal/mol |
| GTGGACGAAAGTCTCAC ((((((....))).))) | 46.6 °C | -20.1 kcal/mol |
| GTGGACGCGAAAGCGCAC (((..(((....)))))) | 47.8 °C | -15.4 kcal/mol |
| GTGGACGGAAACATCCAC (((((.(....).))))) | 43.6 °C | -31.8 kcal/mol |
| GTGGAGACGAAAGTCCAC (((..(((....)))))) | 47.6 °C | -22.8 kcal/mol |
| GTGGAGCGAAAGCTCAC (((.(((....)))))) | 52.1 °C | -12.1 kcal/mol |
| GTGGAGGGAAACCCCCAC ((((.((....)).)))) | 48.8 °C | -30.6 kcal/mol |

| Sequence | Tm [1] | folding enthalpy [2] |
| --- | --- | --- |
| GTGGAGGGAAACCTCCAC (((((((....))))))) | 66.5 °C | -40.9 kcal/mol |
| GTGGAGGGAAACCTTCAC (((.(((....))).))) | 47.3 °C | -31.9 kcal/mol |
| GTGGATCGAAAGATACAC (((.(((....))).))) | 55.9 °C | -44.2 kcal/mol |
| GTGGATCGAAAGATCAC (((.(((....)))))) | 48.8 °C | -13.3 kcal/mol |
| GTGGATGGAAACATCCGC (.(((((....))))).) | 56.1 °C | -28 kcal/mol |
| GTGGATGGAAACATTCAC (((.(((....))).))) | 46.6 °C | -45.5 kcal/mol |
| GTGGATGGAAACATTCGC (.(.(((....))).).) | 34.9 °C | -28.4 kcal/mol |
| GTGGATGGAAACGTCCAC (((((.(....).))))) | 53 °C | -47.6 kcal/mol |
| GTGGATTCGAAAGAACAC (((..(((....)))))) | 32 °C | -17.4 kcal/mol |
| GTGGCAGCGAAAGCTCAC (((..(((....)))))) | 43.7 °C | -12.4 kcal/mol |
| GTGGCCGAAAGGCACAC ((((((....))).))) | 63.1 °C | -15.1 kcal/mol |
| GTGGCCGAAAGGCGCCAC ((((((....)))..))) | 49 °C | -13.7 kcal/mol |
| GTGGCCGAAAGGCTTCAC ((((((....)))..))) | 33.6 °C | -12.4 kcal/mol |
| GTGGCCGCGAAAGCGCAC (((..(((....)))))) | 48.4 °C | -9.11 kcal/mol |
| GTGGCCGGAAACGACCAC ((((.((....)).)))) | 56.5 °C | -40.3 kcal/mol |
| GTGGCGGCGAAAGCCCAC (((..(((....)))))) | 54 °C | -15 kcal/mol |
| GTGGCGGGAAACCACCAC ((((.((....)).)))) | 51.5 °C | -35.4 kcal/mol |
| GTGGCGGGAAACCGCTGC (..((((....))))..) | 47.9 °C | -15.4 kcal/mol |
| GTGGCGGGAAACTGCCAC (((((.(....).))))) | 60.7 °C | -54.1 kcal/mol |
| GTGGCGGGAAACTGCCGC (.(((.(....).))).) | 53.5 °C | -22.2 kcal/mol |
| GTGGCTCGAAAGAGACAC (((.(((....))).))) | 68.9 °C | -40.1 kcal/mol |
| GTGGCTCGAAAGAGCAC (((.(((....)))))) | 51.2 °C | -11.8 kcal/mol |
| GTGGCTGGAAACAACCAC ((((.((....)).)))) | 45.8 °C | -34.4 kcal/mol |

| Sequence | Tm [1] | folding enthalpy [2] |
| --- | --- | --- |
| GTGGGACGAAAGTCTCAC (((.(((....))).))) | 60 °C | -36 kcal/mol |
| GTGGGAGAAATCCCAC ((((((....)))))) | 58.8 °C | -28.3 kcal/mol |
| GTGGGAGCGAAAGCTCAC (((..(((....)))))) | 62.9 °C | -19.2 kcal/mol |
| GTGGGAGGAAACCCCCAC (((((.(....).))))) | 50.3 °C | -38.8 kcal/mol |
| GTGGGAGGAAACTCCCGC (.(((((....))))).) | 56.7 °C | -33.4 kcal/mol |
| GTGGGATCGAAAGATCAC (((..(((....)))))) | 54.4 °C | -44.4 kcal/mol |
| GTGGGCACGAAAGTGCAC (((..(((....)))))) | 65.4 °C | -14.6 kcal/mol |
| GTGGGCCGAAAGGCTCAC (((.(((....))).))) | 69.2 °C | -29.6 kcal/mol |
| GTGGGCGAAAGCCACAC ((((((....))).))) | 59.9 °C | -14.4 kcal/mol |
| GTGGGCGAAAGCCATCAC ((((((....)))..))) | 39.7 °C | -11.4 kcal/mol |
| GTGGGCGAAAGCCGGCAC ((((((....)))..))) | 45.8 °C | -12.1 kcal/mol |
| GTGGGCTCGAAAGAGCAC (((..(((....)))))) | 65.5 °C | -26 kcal/mol |
| GTGGGGCCGAAAGGCCAC (((..(((....)))))) | 64.9 °C | -16.2 kcal/mol |
| GTGGGGGGAAACCCCCGC (.(((((....))))).) | 60 °C | -19.4 kcal/mol |
| GTGGGGGGAAACCCTCGC (.(.(((....))).).) | 40.8 °C | -17.2 kcal/mol |
| GTGGGGGGAAACCTCCAC ((((.((....)).)))) | 54.5 °C | -44.1 kcal/mol |
| GTGGGTCCGAAAGGACAC (((..(((....)))))) | 63 °C | -19 kcal/mol |
| GTGGGTCGAAAGACCAC (((.(((....)))))) | 57 °C | -14.3 kcal/mol |
| GTGGGTGGAAACACCCGC (.(((((....))))).) | 63.3 °C | -22.7 kcal/mol |
| GTGGGTGGAAACACTCAC (((.(((....))).))) | 52.1 °C | -37.2 kcal/mol |
| GTGGGTGGAAACGCCTAC ((.((.(....).)).)) | 41.9 °C | -25.3 kcal/mol |
| GTGGGTGGAAACGTCCAC ((((..(....)..)))) | 46 °C | -18.8 kcal/mol |
